Measurements as given in ChEMBL document CHEMBL5370647 (J Med Chem, 2023).
Values after ≈ are worked out from the molar mass of the structure shown.

What was measured:
[1] = tested on: Mycobacterium tuberculosis; test: Antitubercular activity against Mycobacterium tuberculosis H37Rv constitutively expressing GFP assessed as inhibition of bacterial growth at 20 uM incubated for 7 days by fluorescence based analysis; type: functional; settings: 168 h, time 7 day
[2] = tested on: Mycobacterium tuberculosis; test: Antitubercular activity against replicating Mycobacterium tuberculosis H37Rv constitutively expressing GFP assessed as inhibition of bacterial growth under normoxia conditions incubated for 3 weeks by spot assay; type: functional; settings: 504 h
[3] = tested on: Mycobacterium tuberculosis; test: Antitubercular activity against non-replicating Mycobacterium tuberculosis H37Rv constitutively expressing GFP assessed as inhibition of bacterial growth incubated for 7 days under hypoxic condition followed by incubation in aerobic conditions for 1 to 5 days by spot assay; type: functional; settings: time 8-12 day
[4] = tested on: Mycobacterium tuberculosis; test: Antitubercular activity against non-replicating Mycobacterium tuberculosis H37Rv expressing luxCDAB assessed as inhibition of bacterial growth incubated for 7 days under hypoxia conditions followed by incubation in normoxia conditions for 5 days by luminescence based analysis; type: functional; settings: 288 h, time 12 day
TGF-beta receptor type-1 = molecular target: T1, TGF-beta receptor type-1 (Homo sapiens, UniProt P36897); test: Binding affinity to wild type human partial length TGFBR1 (D179 to M503 residues) expressed in bacterial expression system by KINOMEscan assay
T1 sequence (P36897 whole entry): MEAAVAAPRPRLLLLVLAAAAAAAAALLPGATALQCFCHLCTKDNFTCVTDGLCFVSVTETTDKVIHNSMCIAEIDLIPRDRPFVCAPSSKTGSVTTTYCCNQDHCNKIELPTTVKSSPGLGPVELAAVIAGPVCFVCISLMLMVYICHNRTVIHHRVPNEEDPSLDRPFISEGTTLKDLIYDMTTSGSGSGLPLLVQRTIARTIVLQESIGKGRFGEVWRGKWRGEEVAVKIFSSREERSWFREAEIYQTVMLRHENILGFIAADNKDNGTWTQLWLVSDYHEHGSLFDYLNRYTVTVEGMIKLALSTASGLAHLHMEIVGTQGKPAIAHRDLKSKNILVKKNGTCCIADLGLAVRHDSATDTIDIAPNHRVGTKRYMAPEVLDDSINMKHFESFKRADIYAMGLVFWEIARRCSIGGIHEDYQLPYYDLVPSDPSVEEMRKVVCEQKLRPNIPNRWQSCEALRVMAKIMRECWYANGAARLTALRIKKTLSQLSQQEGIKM

[5] = Metabolic stability of the compound in CD-1 mouse liver microsomes assessed as parent compound remaining at 5 uM preincubated for 5 mins followed by NADPH addition and measured after 30 mins by LC-TOF/MS analysis; type: ADME, Microsome; settings: time 35 min, read-out: Stability
In short: (§1)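 Mouse liver microsomes incubated with compound in the presence of NADPH. Read-out is % parent compound remaining after 30 min.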

[6] = Metabolic stability of the compound in CD-1 mouse liver microsomes at 5 uM by LC-TOF/MS analysis; type: ADME, Microsome; in short: as §1

Row | Compound | MIC50 [4] [µM] | MIC90 [4] [µM] | other results
1 | Cn1cncc1-c1ccc2ncnc(Nc3ccc(OCc4ccccc4)cc3)c2c1 |  |  | inhibition at 20 µM [1]: > 90%; MIC50 [2]: 5 µM (≈ 2.04 µg/mL); MIC90 [2]: 5 µM (≈ 2.04 µg/mL); MIC90 [3]: 11 µM (≈ 4.48 µg/mL)
2 | Fc1cccc(-c2nc(Nc3ccncc3)c3ccccc3n2)c1 | > 10 | > 10 | 
3 | Cc1cccc(-c2nc(Oc3ccc4ncsc4c3)c3ccccc3n2)n1 | < 0.3 | 0.3 (≈ 0.111 µg/mL) | Kd (TGF-beta receptor type-1): > 10 µM
4 | Cc1cccc(-c2cc(Nc3ccncc3)c3ccccc3n2)n1 | 2.5 (≈ 0.781 µg/mL) | > 10 | 
5 | Fc1cccc(-c2nc(Nc3ccncc3)c3ccccc3n2)n1 | 1 (≈ 0.317 µg/mL) | 5 (≈ 1.59 µg/mL) | remaining at 0.5 h, 5 µM [5]: 18%; Stability [6]: Stable
6 | Cc1cc(-c2nc(Nc3ccncc3)c3ccccc3n2)cs1 | > 10 | > 10 | 
7 | Cc1cccc(-c2nc(Nc3ccc4ncn(C)c4c3)c3ccccc3n2)n1 | 0.3 (≈ 0.11 µg/mL) | > 10 | 
8 | c1cncc(-c2nc(Nc3ccncc3)c3ccccc3n2)c1 | > 10 | > 10 | 
9 | Cc1cccc(-c2nc(Nc3ccc4nn[nH]c4c3)c3ccccc3n2)n1 | 1.3 (≈ 0.459 µg/mL) | 5 (≈ 1.77 µg/mL) | Kd (TGF-beta receptor type-1): > 10 µM
10 | Cc1cccc(-c2nc(N(C)c3ccc4ncsc4c3)c3ccccc3n2)n1 | < 0.3 | 1.3 (≈ 0.499 µg/mL) | Kd (TGF-beta receptor type-1): > 10 µM
11 | Cc1cccc(-c2nc(Nc3ccc4ncsc4c3)c3ccccc3n2)n1 | < 0.3 | 1.3 (≈ 0.48 µg/mL) | 
12 | Cc1cccc(-c2nc(Nc3ccc4scnc4c3)c3ccccc3n2)n1 | < 0.3 | 1.3 (≈ 0.48 µg/mL) | Kd (TGF-beta receptor type-1): > 10 µM
13 | Cc1cc(Nc2nc(-c3cccc(C)n3)nc3ccccc23)ccn1 | < 0.3 | 1.3 (≈ 0.426 µg/mL) | 
14 | c1cnc(-c2nc(Nc3ccncc3)c3ccccc3n2)nc1 | 2.5 (≈ 0.751 µg/mL) | > 10 | 
15 | COc1ccc2c(Nc3ccncc3)nc(-c3cccc(C)n3)nc2c1 | 1 (≈ 0.343 µg/mL) | 2.5 (≈ 0.858 µg/mL) | remaining at 0.5 h, 5 µM [5]: 12%; Stability [6]: Stable
16 | Cc1cccc(-c2nc(Nc3ccc4ccsc4c3)c3ccccc3n2)n1 | < 0.3 | 0.3 (≈ 0.111 µg/mL) | Kd (TGF-beta receptor type-1): > 10 µM; remaining at 0.5 h, 5 µM [5]: 8%; Stability [6]: Stable
17 | Cc1cccc(-c2nc(Nc3ccc4[nH]ccc4c3)c3ccccc3n2)n1 | 1.3 (≈ 0.457 µg/mL) | 1.3 (≈ 0.457 µg/mL) | 
18 | CS(=O)(=O)CCNCc1coc(-c2ccc3ncnc(Nc4ccc(OCc5ccccc5)cc4)c3c2)c1 [GW566221A] |  |  | inhibition at 20 µM [1]: > 90%; MIC90 [2]: 3 µM (≈ 1.59 µg/mL); MIC90 [3]: 7 µM (≈ 3.7 µg/mL)
19 | Clc1cccc(-c2nc(Nc3ccncc3)c3ccccc3n2)n1 | < 1 | < 1 | remaining at 0.5 h, 5 µM [5]: 18%; Stability [6]: Stable
20 | CSc1cccc(Nc2nc(-c3cccc(C)n3)nc3ccccc23)c1 | < 0.3 | 1.3 (≈ 0.466 µg/mL) | 
21 | Cn1ccc(-c2nc(Nc3ccncc3)c3ccccc3n2)n1 | > 10 | > 10 | 
22 | Cc1csc(-c2nc(Nc3ccncc3)c3ccccc3n2)n1 | > 10 | > 10 | 
23 | COc1ccc(Nc2nc(-c3cccc(C)n3)nc3ccccc23)cc1 | < 0.3 | 1.3 (≈ 0.445 µg/mL) | Kd (TGF-beta receptor type-1): > 10 µM
24 | Cc1cccc(-c2nc(Nc3ccc4c(c3)nnn4C)c3ccccc3n2)n1 | < 0.3 | 1.3 (≈ 0.478 µg/mL) | Kd (TGF-beta receptor type-1): > 10 µM; remaining at 0.5 h, 5 µM [5]: 28%; Stability [6]: Stable
25 | Cc1cccc(-c2nc(Nc3ccc4nnn(C)c4c3)c3ccccc3n2)n1 | < 0.3 | 0.3 (≈ 0.11 µg/mL) | Kd (TGF-beta receptor type-1): > 10 µM; remaining at 0.5 h, 5 µM [5]: 15%; Stability [6]: Stable
26 | c1ccc2c(Nc3ccncc3)nc(-c3ccc4c(c3)OCO4)nc2c1 | > 10 | > 10 | 
27 | Fc1ccc(-c2c(-c3ccccn3)nc3n2CCS3)cc1 |  |  | inhibition at 20 µM [1]: > 90%; MIC50 [2]: 9 µM (≈ 2.68 µg/mL); MIC90 [2]: > 20 µM
